High-throughput results: PubChem, Sanford-Burnham Center for Chemical Genomics
Apaf1 inhib = human Apaf-1 inhibition | O14727 | reconstituted apoptosome caspase-3 activity, DEVD-Rh110 fluorescence | inhibition, % at 20 µM | actives 0.71% (n = 330,000); active means inhibition of at least 40% at 20 µM;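 further: plate controls were DMSO wells for no effect and DEVD-CHO caspase inhibitor wells for full effect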
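System: reconstituted apoptosome with Apaf-1, cytochrome c, caspase-9, procaspase-3, dATP; Signal: Rh110 fluorescence intensity; Schedule: 30 min compound preincubation, 50 min activation, room temperature; Reagent: cytochrome c trigger plus (Z-DEVD)2-Rh110 caspase-3 substrate.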
UBC13 polyUb = inhibitors of human UBC13 polyubiquitin chain formation; P61088; TR-FRET; inhibition, % at 20 µM; actives 0.47% (n = 330,000); AID 485273; in the data active means inhibition above about 45%, passing the limit was not always enough
SENP8 block-1 = blocks the human protease SENP8 | Q96LD8 | purified SENP8, Z-RLRGG-aminoluciferin cleavage, luminescence | inhibition, % at 10 µM | actives 1.2% (n = 330,000); in the data active means inhibition above about 50%
SENP8 block-2 = SENP8 (human) protease inhibition | recombinant SENP8, Nedd8 substrate fluorescence | AID 602440 | Q96LD8 | inhibition, % at 20 µM | actives 0.64% (n = 360,000); in the data active means inhibition mostly above about 40%, no sharp cut-off; inactive means mostly below about 27%
SENP7 block = SENP7 protease inhibition | AID 434973 | Q9BQF6 | inhibition, % at 5 µM | recombinant SENP7, Z-RLRGG-aminoluciferin luminescence, 40 min | actives 1.5% (n = 330,000);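 active means inhibition above about 50% at the single test dose, limit read from the data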;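 further: plate controls were DMSO with enzyme for no effect and no enzyme buffer wells for full effect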
SENP6 block = inhibitors of human SENP6 protease; Recombinant SENP6 catalytic domain, aminoluciferin luminescence; inhibition, % at 10 µM; actives 1.8% (n = 330,000); AID 2599;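 active means inhibition above about 50% at the single tested dose, limit read from the data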;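 further: plate controls were DMSO wells with enzyme for no effect and DMSO wells lacking enzyme for full effect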
Target sequence (Q9GZR1 628-1112 limits assumed): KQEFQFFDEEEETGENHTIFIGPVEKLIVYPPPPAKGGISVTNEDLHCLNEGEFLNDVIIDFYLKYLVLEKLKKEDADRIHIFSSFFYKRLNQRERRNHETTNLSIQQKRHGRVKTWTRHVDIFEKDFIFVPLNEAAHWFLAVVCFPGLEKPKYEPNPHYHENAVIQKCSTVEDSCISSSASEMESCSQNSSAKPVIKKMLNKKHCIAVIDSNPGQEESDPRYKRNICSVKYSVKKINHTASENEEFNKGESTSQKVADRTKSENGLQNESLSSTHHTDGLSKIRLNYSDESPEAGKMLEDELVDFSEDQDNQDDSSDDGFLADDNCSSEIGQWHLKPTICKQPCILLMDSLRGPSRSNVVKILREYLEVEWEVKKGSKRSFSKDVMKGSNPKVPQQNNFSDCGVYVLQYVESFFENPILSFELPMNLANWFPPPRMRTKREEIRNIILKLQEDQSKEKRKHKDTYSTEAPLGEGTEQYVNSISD
SENP8 conf = human SENP8 inhibition, confirmed; shares compounds with SENP7 block; Recombinant SENP8, Z-RLRGG-aminoluciferin luminescence, 60 min; inhibition, % at 12.5 µM; actives 40% (n = 6,200); AID 488912;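 active means mean inhibition across replicates above about 50%, limit read from the data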
SENP6 confirm = confirmation of human SENP6 protease inhibitors. actives 58% (n = 6,200). shares compounds with SENP7 block. AID 488915. inhibition, % at 12.5 µM. recombinant SENP6, Z-RLRGG-aminoluciferin luminescence
SENP7 confirm = confirmation of human SENP7 protease inhibitors. shares compounds with SENP7 block. recombinant SENP7, Z-RLRGG-aminoluciferin luminescence, 40 min. inhibition, % at 12.5 µM. actives 69% (n = 6,200). AID 488917
Casp3 SENP sel = caspase-3 inhibition (SENP selectivity assay); actives 60% (n = 6,200); purified caspase-3, Z-DEVD-aminoluciferin luminescence, 60 min; shares compounds with SENP7 block; inhibition, % at 12.5 µM;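 active means mean inhibition above about 50%, limit read from the data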;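 further: plate controls were enzyme with DMSO for no effect and wells without caspase-3 for full effect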
Luc interf = counter-screen for SENP inhibitors: luminescence interference; inhibition, % at 12.5 µM; shares compounds with SENP7 block; Pre-incubated SENP8/Z-RLRGG-aminoluciferin, luciferase luminescence interference; AID 488919; actives 39% (n = 6,200);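 active means mean inhibition above about 50% when retested at one dose, limit read from the data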;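 further: plate controls were DMSO wells with completed reaction for no effect and substrate without enzyme for full effect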
* = called active by the depositor. This is a sample that favours compounds with a hit; in the whole collection about 3% have one here.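 How the source made its calls, unless noted: active means mean inhibition above about 50% in the one-dose retest (limit read from the data); inactive means the rest.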

For NC(Cc1ccccc1)C(O)(c1ccccc1)c1ccccc1 (centres undefined) the results were Apaf1 inhib -2.4, UBC13 polyUb 20.3, SENP8 block-1 -6.6, SENP8 block-2 11.5, SENP7 block -8.4 and SENP6 block -22.4.
For CSc1nc(O)c(N=Nc2ccc(F)cc2F)c(=O)[nH]1 the results were Apaf1 inhib 1.4, UBC13 polyUb -18.2, SENP8 block-1 81.3*, SENP8 block-2 16.3, SENP7 block 87.0*, SENP6 block 91.1*, SENP8 conf 83.2*, SENP6 confirm 86.4*, SENP7 confirm 95.7*, Casp3 SENP sel 93.1* and Luc interf 53.3*.
CCCCCN(C(=O)CCC(=O)OCc1ccccc1C(F)(F)F)c1c(N)n(CCCC)c(=O)[nH]c1=O was read as Apaf1 inhib -3.0, UBC13 polyUb -9.8, SENP8 block-1 5.3, SENP8 block-2 2.3, SENP7 block -4.5 and SENP6 block -12.2.
For O=C(COc1ccccc1)N(Cc1nnc(-c2ccccc2Cl)o1)C1CC1 the results were Apaf1 inhib 16.4, UBC13 polyUb 0.0, SENP8 block-1 -4.2, SENP8 block-2 -3.7, SENP7 block 7.9 and SENP6 block -0.9.
For COc1cc(SC)ccc1C(=O)Nc1ccc2c(c1)CCC2 the results were Apaf1 inhib 24.0, UBC13 polyUb 0.0, SENP8 block-1 66.5*, SENP8 block-2 6.5, SENP7 block 72.7*, SENP6 block 69.2*, SENP8 conf 12.9, SENP6 confirm 74.6*, SENP7 confirm 90.5*, Casp3 SENP sel 54.2* and Luc interf 7.3.
`Oc1cccc2ccc(/C=C/c3c(F)cccc3Cl)nc12` gave Apaf1 inhib 11.9, UBC13 polyUb 0.1, SENP8 block-1 85.3*, SENP8 block-2 -33.4, SENP7 block 94.1*, SENP6 block 95.3*, SENP8 conf 23.2, SENP6 confirm 60.4*, SENP7 confirm 37.0, Casp3 SENP sel 63.5* and Luc interf 4.3.
Screening N/C(=N\OC(=O)c1ccccc1)c1cccnc1 returned Apaf1 inhib 0.5, UBC13 polyUb -6.7, SENP8 block-1 24.1, SENP8 block-2 -7.2, SENP7 block 55.6*, SENP6 block 39.3, SENP8 conf 16.0, SENP6 confirm 17.1, SENP7 confirm 60.9*, Casp3 SENP sel 72.5* and Luc interf 37.6.
`Nc1cccc(-c2cn3cc(C(F)(F)F)cc(Cl)c3n2)c1` gave Apaf1 inhib 13.0, UBC13 polyUb -9.1, SENP8 block-1 70.5*, SENP8 block-2 -28.1, SENP7 block 85.7*, SENP6 block 81.5*, SENP8 conf 83.5*, SENP6 confirm 83.9*, SENP7 confirm 97.2*, Casp3 SENP sel 85.8* and Luc interf 86.1*.
`CC(=O)/C(=C/N(C)C)C(=O)Nc1ccc(Cl)cc1Cl` gave Apaf1 inhib 5.0, UBC13 polyUb 1.2, SENP8 block-1 77.6*, SENP8 block-2 1.3, SENP7 block 4.8, SENP6 block 10.3, SENP8 conf 70.2*, SENP6 confirm 65.6*, SENP7 confirm 91.8*, Casp3 SENP sel 81.4* and Luc interf 77.4*.
`Cc1ccccc1C(=O)Nc1ccc(Cl)cn1` gave Apaf1 inhib -3.5, UBC13 polyUb 0.0, SENP8 block-1 19.2, SENP8 block-2 21.2, SENP7 block 51.1*, SENP6 block 56.4*, SENP8 conf 39.2, SENP6 confirm 43.6, SENP7 confirm 72.8*, Casp3 SENP sel 74.4* and Luc interf 36.6.
`CC(C)(C)c1ccc(OCCC(=O)NCCc2ccc(S(N)(=O)=O)cc2)cc1` gave Apaf1 inhib 14.7, UBC13 polyUb 0.2, SENP8 block-1 8.0, SENP8 block-2 3.6, SENP7 block -6.7 and SENP6 block -1.6.
